# Laboratory results: ChEMBL document CHEMBL4725492, “Dioxane-Linked Amide Derivatives as Novel Bacterial Topoisomerase Inhibitors against Gram-Positive Staphylococcus aureus” (ACS Med Chem Lett, 2020)
# Active and inactive are the calls of the source. The calls are words filed in the database; no cut-off is given here.
# Molecular target: T1, DNA gyrase (Staphylococcus aureus) (UniProt P0A0K8+P20831)
# Experiment: Inhibition of Staphylococcus aureus DNA gyrase assessed as double-strand break at 20 uM using relaxed pBR322 as substrate by ethidium bromide-based gel electrophoresis
# Format: protein-complex assay
# Conditions: not given
# Summary of the method: (§1)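 S. aureus gyrase-mediated DNA cleavage: compound was incubated with enzyme and DNA, and products were resolved on an ethidium-stained gel into negatively supercoiled, nicked (single-strand break) and linear (double-strand break) forms. Lane fluorescence was corrected for differential band emission. Percent of each form was calculated, and enzyme-only cleavage was subtracted. Concentrations spanned 0.1 nM–200 μM, with a 20 μM single-point screen. Results are mean ± SD or range.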
row,Compound,inhibition
1,COc1ccc2nccc(CC[C@H]3OC[C@H](NC(=O)c4ccc(C(F)(F)F)cc4)CO3)c2c1,inactive
2,COc1ccc2nccc(CC[C@H]3OC[C@H](NC(=O)c4ccc(Cl)c(Cl)c4)CO3)c2c1,inactive

# Molecular target: DNA gyrase (Staphylococcus aureus, UniProt P0A0K8+P20831)
# Experiment: Inhibition of Staphylococcus aureus DNA gyrase using relaxed pBR322 as substrate by gel electrophoresis
# Format: protein-complex assay
# Conditions: not given
row,Compound,IC50
1,COc1ccc2nccc(CC[C@H]3OC[C@H](NC(=O)c4ccc(C(F)(F)F)cc4)CO3)c2c1,1100 nM
2,COc1ccc2nccc(CC[C@H]3OC[C@H](NC(=O)c4ccc(Cl)c(Cl)c4)CO3)c2c1,590 nM
3,COc1ccc2nccc(CC[C@H]3OC[C@H](NC(=O)c4ccc5c(c4)NC(=O)CO5)CO3)c2c1,60 nM
4,COc1ccc2nccc(CC[C@H]3OC[C@H](NC(=O)c4ccc5c(n4)NC(=O)CS5)CO3)c2c1,170 nM
5,COc1ccc(C(=O)N[C@H]2CO[C@H](CCc3ccnc4ccc(OC)cc34)OC2)cc1,3900 nM
6,COc1ccc2nccc(CC[C@H]3OC[C@H](NC(=O)c4ccc5c(n4)NC(=O)CO5)CO3)c2c1,40 nM

# Molecular target: T1, DNA gyrase (Staphylococcus aureus)
# Experiment: Inhibition of Staphylococcus aureus DNA gyrase assessed as single-strand break at 20 uM using relaxed pBR322 as substrate by ethidium bromide-based gel electrophoresis
# Format: protein-complex assay
# Conditions: not given
# Summary of the method: as §1
row,Compound,inhibition
1,COc1ccc2nccc(CC[C@H]3OC[C@H](NC(=O)c4ccc(C(F)(F)F)cc4)CO3)c2c1,Active
2,COc1ccc2nccc(CC[C@H]3OC[C@H](NC(=O)c4ccc(Cl)c(Cl)c4)CO3)c2c1,Active

# Tested on: not listed separately
# Experiment: Growth inhibition of human K/VP.5 cells incubated for 48 hrs by sulforhodamine B assay
# Format: functional
# Conditions: not given
row,Compound,INH
1,COc1ccc2nccc(CC[C@H]3OC[C@H](NC(=O)c4ccc(C(F)(F)F)cc4)CO3)c2c1,8.9 µM
2,COc1ccc2nccc(CC[C@H]3OC[C@H](NC(=O)c4ccc5c(c4)NC(=O)CO5)CO3)c2c1,>200 µM
3,COc1ccc2nccc(CC[C@H]3OC[C@H](NC(=O)c4ccc5c(n4)NC(=O)CS5)CO3)c2c1,>200 µM
4,COc1ccc2nccc(CC[C@H]3OC[C@H](NC(=O)c4ccc5c(n4)NC(=O)CO5)CO3)c2c1,>200 µM

# Molecular target: Voltage-gated inwardly rectifying potassium channel KCNH2 (Homo sapiens, UniProt Q12809)
# Experiment: Inhibition of human ERG
# Conditions: human
row,Compound,INH
1,COc1ccc2nccc(CC[C@H]3OC[C@H](NC(=O)c4ccc(C(F)(F)F)cc4)CO3)c2c1,> 30 µM
2,COc1ccc2nccc(CC[C@H]3OC[C@H](NC(=O)c4ccc5c(n4)NC(=O)CS5)CO3)c2c1,> 3 µM
3,COc1ccc2nccc(CC[C@H]3OC[C@H](NC(=O)c4ccc5c(n4)NC(=O)CO5)CO3)c2c1,> 12 µM

# Molecular target: Topoisomerase IV (Staphylococcus aureus, UniProt P0C1S7+P0C1U9)
# Experiment: Inhibition of Staphylococcus aureus topoisomerase-4 assessed as reduction in decatenation of kinetoplast DNA agarose gel electrophoresis method
# Format: protein-complex assay
# Conditions: not given
row,Compound,IC50
1,COc1ccc2nccc(CC[C@H]3OC[C@H](NC(=O)c4ccc(C(F)(F)F)cc4)CO3)c2c1,> 200000 nM
2,COc1ccc2nccc(CC[C@H]3OC[C@H](NC(=O)c4ccc(Cl)c(Cl)c4)CO3)c2c1,> 200000 nM
3,COc1ccc2nccc(CC[C@H]3OC[C@H](NC(=O)c4ccc5c(c4)NC(=O)CO5)CO3)c2c1,890 nM
4,COc1ccc2nccc(CC[C@H]3OC[C@H](NC(=O)c4ccc5c(n4)NC(=O)CS5)CO3)c2c1,300 nM
5,COc1ccc(C(=O)N[C@H]2CO[C@H](CCc3ccnc4ccc(OC)cc34)OC2)cc1,106000 nM
6,COc1ccc2nccc(CC[C@H]3OC[C@H](NC(=O)c4ccc5c(n4)NC(=O)CO5)CO3)c2c1,190 nM

# Molecular target: DNA topoisomerase 2-alpha (Homo sapiens, UniProt P11388)
# Experiment: Inhibition of human topoisomerase 2alpha
# Conditions: not given
# Summary of the method: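 Human topoisomerase IIα decatenation activity was tested at a single concentration of 100 μM and reported as percent inhibition.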
row,Compound,inhibition (INH)
1,COc1ccc2nccc(CC[C@H]3OC[C@H](NC(=O)c4ccc(C(F)(F)F)cc4)CO3)c2c1,Not Active
2,COc1ccc(C(=O)N[C@H]2CO[C@H](CCc3ccnc4ccc(OC)cc34)OC2)cc1,Not Active

# Tested on: Staphylococcus aureus
# Experiment: Antibacterial activity against Staphylococcus aureus ATCC 29213 by CLSI based agar dilution method
# Format: functional
# Conditions: not given
row,Compound,MIC
1,COc1ccc2nccc(CC[C@H]3OC[C@H](NC(=O)c4ccc(C(F)(F)F)cc4)CO3)c2c1,0.25 µg/mL
2,COc1ccc2nccc(CC[C@H]3OC[C@H](NC(=O)C4(C)CCCCC4)CO3)c2c1,> 64 µg/mL
3,COc1ccc2nccc(CC[C@H]3OC[C@H](NC(=O)c4ccc(Cl)c(Cl)c4)CO3)c2c1,0.125 µg/mL
4,COc1ccc2nccc(CC[C@H]3OC[C@H](NC(=O)C4CCCCC4)CO3)c2c1,8 µg/mL
5,COc1ccc2nccc(CC[C@H]3OC[C@H](NC(=O)c4ccc5c(c4)NC(=O)CO5)CO3)c2c1,0.25 µg/mL
6,COc1ccc2nccc(CC[C@H]3OC[C@H](NC(=O)[C@H]4CC[C@H](C)CC4)CO3)c2c1,4 µg/mL
7,COc1ccc2nccc(CC[C@H]3OC[C@H](NC(=O)c4ccc5c(n4)NC(=O)CS5)CO3)c2c1,0.06 µg/mL
8,COc1ccc2nccc(CC[C@H]3OC[C@H](NC(=O)c4ccccc4Cl)CO3)c2c1,256 µg/mL
9,COc1ccc(C(=O)N[C@H]2CO[C@H](CCc3ccnc4ccc(OC)cc34)OC2)cc1,4 µg/mL
10,COc1ccc2nccc(CC[C@H]3OC[C@H](NC(=O)[C@H]4CC[C@H](O)CC4)CO3)c2c1,> 64 µg/mL
11,COc1ccc2nccc(CC[C@H]3OC[C@H](NC(=O)[C@H]4CC[C@@H](O)CC4)CO3)c2c1,> 64 µg/mL
12,COc1ccc2nccc(CC[C@H]3OC[C@H](NC(=O)c4ccc5c(n4)NC(=O)CO5)CO3)c2c1,0.125 µg/mL

# Tested on: Staphylococcus aureus
# Experiment: Antibacterial activity against Staphylococcus aureus USA300 by CLSI based agar dilution method
# Format: functional
# Conditions: not given
row,Compound,MIC
1,COc1ccc2nccc(CC[C@H]3OC[C@H](NC(=O)c4ccc(C(F)(F)F)cc4)CO3)c2c1,≤ 0.5 µg/mL
2,COc1ccc2nccc(CC[C@H]3OC[C@H](NC(=O)C4(C)CCCCC4)CO3)c2c1,> 64 µg/mL
3,COc1ccc2nccc(CC[C@H]3OC[C@H](NC(=O)c4ccc(Cl)c(Cl)c4)CO3)c2c1,0.125 µg/mL
4,COc1ccc2nccc(CC[C@H]3OC[C@H](NC(=O)C4CCCCC4)CO3)c2c1,8 µg/mL
5,COc1ccc2nccc(CC[C@H]3OC[C@H](NC(=O)c4ccc5c(c4)NC(=O)CO5)CO3)c2c1,0.25 µg/mL
6,COc1ccc2nccc(CC[C@H]3OC[C@H](NC(=O)[C@H]4CC[C@H](C)CC4)CO3)c2c1,8 µg/mL
7,COc1ccc2nccc(CC[C@H]3OC[C@H](NC(=O)c4ccc5c(n4)NC(=O)CS5)CO3)c2c1,0.03 µg/mL
8,COc1ccc2nccc(CC[C@H]3OC[C@H](NC(=O)c4ccccc4Cl)CO3)c2c1,> 256 µg/mL
9,COc1ccc(C(=O)N[C@H]2CO[C@H](CCc3ccnc4ccc(OC)cc34)OC2)cc1,8 µg/mL
10,COc1ccc2nccc(CC[C@H]3OC[C@H](NC(=O)[C@H]4CC[C@H](O)CC4)CO3)c2c1,> 64 µg/mL
11,COc1ccc2nccc(CC[C@H]3OC[C@H](NC(=O)[C@H]4CC[C@@H](O)CC4)CO3)c2c1,> 64 µg/mL
12,COc1ccc2nccc(CC[C@H]3OC[C@H](NC(=O)c4ccc5c(n4)NC(=O)CO5)CO3)c2c1,0.125 µg/mL

# Tested on: Staphylococcus aureus
# Experiment: Antibacterial activity against Staphylococcus aureus D83N by CLSI based agar dilution method
# Format: functional
# Conditions: not given
row,Compound,MIC
1,COc1ccc2nccc(CC[C@H]3OC[C@H](NC(=O)c4ccc(C(F)(F)F)cc4)CO3)c2c1,> 64 µg/mL
2,COc1ccc2nccc(CC[C@H]3OC[C@H](NC(=O)C4(C)CCCCC4)CO3)c2c1,> 64 µg/mL
3,COc1ccc2nccc(CC[C@H]3OC[C@H](NC(=O)c4ccc(Cl)c(Cl)c4)CO3)c2c1,> 32 µg/mL
4,COc1ccc2nccc(CC[C@H]3OC[C@H](NC(=O)C4CCCCC4)CO3)c2c1,32 µg/mL
5,COc1ccc2nccc(CC[C@H]3OC[C@H](NC(=O)c4ccc5c(c4)NC(=O)CO5)CO3)c2c1,> 64 µg/mL
6,COc1ccc2nccc(CC[C@H]3OC[C@H](NC(=O)[C@H]4CC[C@H](C)CC4)CO3)c2c1,> 32 µg/mL
7,COc1ccc2nccc(CC[C@H]3OC[C@H](NC(=O)c4ccc5c(n4)NC(=O)CS5)CO3)c2c1,> 64 µg/mL
8,COc1ccc2nccc(CC[C@H]3OC[C@H](NC(=O)c4ccccc4Cl)CO3)c2c1,> 256 µg/mL
9,COc1ccc(C(=O)N[C@H]2CO[C@H](CCc3ccnc4ccc(OC)cc34)OC2)cc1,32 µg/mL
10,COc1ccc2nccc(CC[C@H]3OC[C@H](NC(=O)[C@H]4CC[C@H](O)CC4)CO3)c2c1,> 64 µg/mL
11,COc1ccc2nccc(CC[C@H]3OC[C@H](NC(=O)[C@H]4CC[C@@H](O)CC4)CO3)c2c1,> 64 µg/mL
12,COc1ccc2nccc(CC[C@H]3OC[C@H](NC(=O)c4ccc5c(n4)NC(=O)CO5)CO3)c2c1,> 64 µg/mL

# Tested on: K562
# Experiment: Growth inhibition of human K562 cells incubated for 48 hrs by sulforhodamine B assay
# Format: functional
# Conditions: not given
row,Compound,INH
1,COc1ccc2nccc(CC[C@H]3OC[C@H](NC(=O)c4ccc(C(F)(F)F)cc4)CO3)c2c1,6.8 µM
2,COc1ccc2nccc(CC[C@H]3OC[C@H](NC(=O)c4ccc5c(c4)NC(=O)CO5)CO3)c2c1,>200 µM
3,COc1ccc2nccc(CC[C@H]3OC[C@H](NC(=O)c4ccc5c(n4)NC(=O)CS5)CO3)c2c1,>200 µM
4,COc1ccc2nccc(CC[C@H]3OC[C@H](NC(=O)c4ccc5c(n4)NC(=O)CO5)CO3)c2c1,>200 µM

# Tested on: Staphylococcus aureus
# Experiment: Antibacterial activity against Staphylococcus aureus 3527 by CLSI based agar dilution method
# Format: functional
# Conditions: not given
row,Compound,MIC
1,COc1ccc2nccc(CC[C@H]3OC[C@H](NC(=O)c4ccc(C(F)(F)F)cc4)CO3)c2c1,≤ 0.5 µg/mL
2,COc1ccc2nccc(CC[C@H]3OC[C@H](NC(=O)C4(C)CCCCC4)CO3)c2c1,> 64 µg/mL
3,COc1ccc2nccc(CC[C@H]3OC[C@H](NC(=O)c4ccc(Cl)c(Cl)c4)CO3)c2c1,0.5 µg/mL
4,COc1ccc2nccc(CC[C@H]3OC[C@H](NC(=O)C4CCCCC4)CO3)c2c1,8 µg/mL
5,COc1ccc2nccc(CC[C@H]3OC[C@H](NC(=O)c4ccc5c(c4)NC(=O)CO5)CO3)c2c1,0.5 µg/mL
6,COc1ccc2nccc(CC[C@H]3OC[C@H](NC(=O)[C@H]4CC[C@H](C)CC4)CO3)c2c1,8 µg/mL
7,COc1ccc2nccc(CC[C@H]3OC[C@H](NC(=O)c4ccc5c(n4)NC(=O)CS5)CO3)c2c1,0.03 µg/mL
8,COc1ccc2nccc(CC[C@H]3OC[C@H](NC(=O)c4ccccc4Cl)CO3)c2c1,> 256 µg/mL
9,COc1ccc(C(=O)N[C@H]2CO[C@H](CCc3ccnc4ccc(OC)cc34)OC2)cc1,16 µg/mL
10,COc1ccc2nccc(CC[C@H]3OC[C@H](NC(=O)[C@H]4CC[C@H](O)CC4)CO3)c2c1,> 64 µg/mL
11,COc1ccc2nccc(CC[C@H]3OC[C@H](NC(=O)[C@H]4CC[C@@H](O)CC4)CO3)c2c1,> 64 µg/mL
12,COc1ccc2nccc(CC[C@H]3OC[C@H](NC(=O)c4ccc5c(n4)NC(=O)CO5)CO3)c2c1,0.125 µg/mL
